PGC1a acetyl inh: inhibitors of PGC1a acetylation signal, primary screen, cell-based, U2OS, AlphaScreen, inhibitor mode; 350,000 compounds, 0.17% hits; AlphaScreen anti-acetyl-lysine; with virally co-expressed GCN5 acetyltransferase; inhibition, % at 15.6 µM;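 active = every replicate shows inhibition of at least 40%; inconclusive = mean inhibition at least 40% but some replicate below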;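 note: 0% = neutral control wells and 100% = positive control wells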
EWS-Fli block: EWS/Fli-driven NR0B1 reporter inhibitors, primary screen, A673 cells, NR0B1 luciferase, luminescence, MLPCN library. viability-normalised. inhibition, % at 12.6 µM. 350,000 compounds, 0.67% hits;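 active = mean inhibition of at least 50% after viability correction, with every replicate also passing that limit; inconclusive = mean reaches 50% but only one of two replicates passes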;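 note: firefly luciferase signal divided by Alamar Blue viability fluorescence both relative to DMSO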
FN deposition inh: inhibitors of fibronectin matrix deposition, primary screen, AH1F cells, Alexa488-fibronectin fluorescence, plate reader; AH1F fibroblasts, overnight; inhibition, % at 12.6 µM; 350,000 compounds, 0.086% hits;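 active = mean inhibition across replicates of 30% or more, regardless of how many single replicates reach that level; inconclusive = mean under 30% yet at least half of replicates reach 30%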;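 note: positive control wells lacked labelled fibronectin entirely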
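test system = AH1F fibroblasts assembling fluorescent fibronectin matrix | quantity = 10000 AH1F cells per well | buffer or medium = DMEM plus 2% serum, read in PBS | doses = single dose, pinned | incubation = 1 h cell attachment, overnight exposure to compound and label | detection = fluorescence at 485 nm excitation, 525 nm emission | read-out basis = inhibition from reduced deposited-fibronectin fluorescence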
FGF22 binding: binders of human FGF22 protein, primary screen, FGF22 synaptogenesis inhibitor project, biophysical, thermal shift, single point | Fibroblast growth factor 22 (Homo sapiens), Q9HCT0 | recombinant FGF22 thermal shift, SYPRO orange fluorescence; percent of sucrose octasulfate shift, DMSO zero | activity (Tm shift, normalised), % at 9.99 µM | 340,000 compounds, 1.5% hits;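 active = mean Tm shift, scaled 0 neutral to 100 positive control, at about 1.3% or above, every replicate too, limit read from the data; inconclusive = no clear call, values can overlap the other calls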
Target sequence (Q9HCT0 whole entry, looked up): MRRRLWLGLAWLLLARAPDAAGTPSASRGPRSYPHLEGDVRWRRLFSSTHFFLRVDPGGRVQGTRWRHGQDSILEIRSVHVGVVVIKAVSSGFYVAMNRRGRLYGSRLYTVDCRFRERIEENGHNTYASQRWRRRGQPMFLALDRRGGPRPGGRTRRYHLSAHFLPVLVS
Env fusion inh: inhibitors of HIV-1 Env-driven cell-cell fusion, primary screen, HeLa-JRFL effector, CEM21 target cells, luciferase | inhibition, % at 12.3 µM | 360,000 compounds, 1.1% hits;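 active = mean replicate inhibition score of at least 50 and every replicate individually at or above 50; inconclusive = only one of the two criteria met; inactive = mean below 50 and not all replicates reaching 50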;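 note: 0% = plate neutral controls and 100% = maraviroc near 300 nM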
PAX8 inh HTS: inhibitors of PAX8-driven TPO luciferase reporter, primary screen, RMG-I cells, single concentration; inhibition, % at 12.6 µM; 360,000 compounds, 1.2% hits; SteadyGlo, 24 h;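 active = mean replicate inhibition at least 60% with every replicate also reaching 60%; inconclusive = only one of the two criteria is met; inactive = mean below 60% and not all replicates reaching 60%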;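 note: luciferase light reporting Pax8 driven TPO promoter activity; plate controls were median of neutral control wells for no effect and mitoxantrone controls for full effect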
Active calls of the source: *; ! = a repeat was not active; [ ] = remark or other dose. The list is not random: actives were taken first. Their share in the collection is about 3.1%.

Results for Cc1ccc(S(=O)(=O)NCC[C@H]2CC[C@H](NC(=O)c3cnccn3)[C@@H](CO)O2)cc1 ?
PGC1a acetyl inh: 5; EWS-Fli block: -3; FGF22 binding: 0; Env fusion inh: -2[16.7 µM]; PAX8 inh HTS: 33

What do the screens show for `Cc1ccc2ccc(C(Nc3ccccc3)c3ccc(C(C)C)cc3)c(O)c2n1` (centres undefined)?
EWS-Fli block: 9; FN deposition inh: 0; FGF22 binding: 0; Env fusion inh: -8; PAX8 inh HTS: 18

What do the screens show for `O=C(Nc1cccc(F)c1)N1CCCCN2[C@H](C1)[C@H](c1ccc(-c3ccncc3)cc1)[C@@H]2CO`?
PGC1a acetyl inh: -3; EWS-Fli block: -4; PAX8 inh HTS: -14

How did O=C(CSCc1nc2c(nnn2Cc2ccc(F)cc2)c(=O)[nH]1)Nc1c(Cl)cc(Cl)cc1Cl do in these assays?
PGC1a acetyl inh: 1; EWS-Fli block: 6; FN deposition inh: -2; FGF22 binding: 43*; Env fusion inh: 31; PAX8 inh HTS: 1

Results for COc1ccccc1NC(=O)CN(c1ccc(C23CC4CC(CC(C4)C2)C3)cc1)S(C)(=O)=O ?
PGC1a acetyl inh: -9; FN deposition inh: -11; Env fusion inh: 104*

Results for COc1ccc2c(C)nc(Nc3nc(C)c(C)c(=O)[nH]3)nc2c1 ?
PGC1a acetyl inh: 11; Env fusion inh: 66*; PAX8 inh HTS: -88

What do the screens show for `C[C@H](CO)N1C[C@H](C)[C@@H](CN(C)Cc2ccc(F)cc2)Oc2cc(Br)ccc2S1(=O)=O`?
PGC1a acetyl inh: -20; EWS-Fli block: 15; FN deposition inh: -6; FGF22 binding: 0; Env fusion inh: 40[16.7 µM]

What do the screens show for `CCc1ccccc1Nc1nc(N)nc(CSCC(=O)Nc2ccc(C)c(C)c2)n1`?
PGC1a acetyl inh: 10; EWS-Fli block: 0; FN deposition inh: 19; FGF22 binding: 0; Env fusion inh: 71*; PAX8 inh HTS: -14

Results for C[C@@H]1CN([C@H](C)CO)C(=O)c2cc(NS(C)(=O)=O)ccc2O[C@H]1CN(C)C(=O)Nc1ccc2c(c1)OCO2 ?
PGC1a acetyl inh: 5; EWS-Fli block: -9; FGF22 binding: 0

Results for CC(=O)CSc1ccc(-c2nc3ccccc3[nH]2)cn1 ?
EWS-Fli block: 29; FN deposition inh: -9; FGF22 binding: -1; Env fusion inh: -35; PAX8 inh HTS: -9

Results for COc1ccccc1CNC(=O)C[C@H]1CC[C@H]2[C@@H](COC[C@H](O)CN2C(=O)Nc2ccc(Cl)cc2)O1 ?
PGC1a acetyl inh: 8; EWS-Fli block: -70; FN deposition inh: -4; FGF22 binding: 0; PAX8 inh HTS: -18

Results for COc1ccc(Cc2c(-c3ccc(OC)c(OC)c3)nc3c(C)cc(Br)cn23)c(C)c1 ?
PGC1a acetyl inh: 2; EWS-Fli block: 8; FN deposition inh: -2; FGF22 binding: 0; Env fusion inh: -27; PAX8 inh HTS: 66*

How did O=C(Nc1cccc(F)c1)N1C[C@@H]2N[C@H](C1)C2c1ccc(-c2ccc(F)cc2)cc1 (some centres undefined) do in these assays?
PGC1a acetyl inh: -22; EWS-Fli block: 3; FN deposition inh: -2; PAX8 inh HTS: 86*!

Results for C[C@@H]1CN([C@H](C)CO)C(=O)c2cc(NC(=O)Cc3ccccc3)ccc2O[C@H]1CN(C)Cc1ccc(Cl)c(Cl)c1 ?
PGC1a acetyl inh: -11; EWS-Fli block: 4; FGF22 binding: -1

What do the screens show for `N#CC1=C(N)Oc2ccc3ccc(O)cc3c2C1c1cccnc1` (centres undefined)?
PGC1a acetyl inh: 4; EWS-Fli block: 8; FGF22 binding: 0

What do the screens show for `CC(=O)N(C)C[C@H]1Oc2ncc(C#Cc3ccccc3F)cc2C(=O)N([C@@H](C)CO)C[C@H]1C`?
PGC1a acetyl inh: 15; EWS-Fli block: -10; FN deposition inh: -1; FGF22 binding: 0; Env fusion inh: 12[16.7 µM]

Assay outcomes deposited in PubChem BioAssay by Broad Institute.
